The nature of data set [1]: Antioxidant activity assessed as trolox equivalents of AAPH radical scavenging activity at 1 to 10 uM preincubated for 15 mins followed by AAPH addition measured every 60 sec for 90 mins by ORAC-FL assay. The class given is functional. The method, boiled down:
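ORAC-FL in 75 mM phosphate buffer pH 7.4. Compound at 1–10 µM with fluorescein (150 nM final), pre-incubated 15 min at 37 °C, then AAPH added (12 mM final). Fluorescence read every minute for 90 min, ex 485/em 535 nm. Curves normalised to the FL+AAPH blank. Trolox standard 1–8 µM. Duplicates, ≥3 independent assays. Results given as µM Trolox equivalent per µM compound.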

Another data set has as its system Mus musculus. Nature of the data set: Reversal of scopolamine-induced memory impairment in Kunming mouse assessed as step-down latency time at 7.33 mg/kg, po administered 60 mins prior to training trial followed by scopolamine challenge at 30 mins post dose measured 24 hrs after training trial by passive avoidance test. Type of data set: functional. The method, boiled down: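 Kunming mice, 18–22 g, six weeks old, either sex; 10 per group. Oral dosing 1 h before training (test compound 3.67, 7.33, 22 mg/kg; donepezil 5.0 mg/kg), scopolamine 3 mg/kg i.p. 30 min later. Training: 0.5 mA, 2 s foot shock on stepping off the block. Step-down latency measured 24 h later. Mean ± SEM.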

Data set [2] relates to PC-12. The data set is described as follows: Neuroprotective activity against H2O2 induced cell injury in rat PC12 cells assessed as increase in cell viability preincubated for 24 hrs followed by incubation with H2O2 for 2 hrs measured after 24 hrs by MTT assay. Type of data set: functional, cell-based. In outline:
(§1)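 PC12 cells in phenol-red-free DMEM with 10% FCS, plated at 10^5 cells/well. Cells preincubated 24 h with compound (1.0 or 10.0 µM; dissolved in 2% DMSO, diluted in PBS), then exposed to H2O2 100 µM for 2 h. Medium replaced; viability assessed 24 h later by MTT (4 h, 37 °C), lysis in DMF/SDS, A590.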
Background: Tetrazolium assays rely on reduction of a dye to a coloured formazan, in cell work by metabolically active cells.

Data set [3] in a line: Metal chelating activity assessed as mole fraction of compound required to show 1:1 stoichiometry for Cu2+-compound complex up to 37.5 uM after 30 mins by UV-vis spectrophotometric method. The method, boiled down: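 Molar-ratio titration in methanol: compound fixed at 37.5 µM final with CuCl2 at 3.75-93.75 µM final. Absorbance at 386 nm taken after numerical subtraction of CuCl2 and compound spectra, and plotted against mole fraction of compound. Stoichiometry taken from the intersection of two straight lines.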

Data set [4] can be described thus: Solubility of the compound in water. The class given is physicochemical. To be noted: buffer.
Data set [5] relates to PC-12. Nature of the data set: Neuroprotective activity against H2O2-induced cell injury in rat PC12 cells assessed as cell viability at 10 uM preincubated for 24 hrs followed by incubation with H2O2 for 2 hrs measured after 24 hrs by MTT assay (reference value: 43.9%). Conditions: read-out: Activity. Type of data set: functional. In outline: as §1
The target in data set [6] is T1, Acetylcholinesterase (Rattus norvegicus, UniProt P37136).
T1 sequence (P37136 whole entry): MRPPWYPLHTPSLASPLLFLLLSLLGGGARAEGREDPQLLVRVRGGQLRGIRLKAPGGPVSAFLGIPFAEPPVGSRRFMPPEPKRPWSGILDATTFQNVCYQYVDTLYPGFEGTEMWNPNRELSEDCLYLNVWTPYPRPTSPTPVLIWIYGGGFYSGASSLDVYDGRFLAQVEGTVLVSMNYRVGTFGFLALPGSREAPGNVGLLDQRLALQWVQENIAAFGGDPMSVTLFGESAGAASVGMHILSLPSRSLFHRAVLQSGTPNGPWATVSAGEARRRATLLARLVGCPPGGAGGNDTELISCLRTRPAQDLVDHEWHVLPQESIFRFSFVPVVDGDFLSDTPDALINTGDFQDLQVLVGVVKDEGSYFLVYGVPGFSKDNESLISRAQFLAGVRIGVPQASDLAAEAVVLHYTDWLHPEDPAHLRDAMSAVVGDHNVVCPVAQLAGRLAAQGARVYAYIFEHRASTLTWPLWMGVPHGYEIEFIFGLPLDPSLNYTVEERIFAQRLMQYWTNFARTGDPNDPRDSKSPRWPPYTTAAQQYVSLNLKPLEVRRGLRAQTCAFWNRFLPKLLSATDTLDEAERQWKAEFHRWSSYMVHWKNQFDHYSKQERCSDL
Nature of the data set: Inhibition of rat cortex homogenate AChE using acetylthiocholine iodide as substrate after 15 mins in presence of BuChE inhibitor iso-OMPA by Ellman's method. (In general: In Ellman's method for cholinesterases, released thiocholine reacts with DTNB.)

Data set [7] is described as follows: Inhibition of rat serum BuChE using butyrylthiocholine iodide as substrate after 15 mins by Ellman's method. The class given is ADME.
The nature of data set [8]: Metal chelating activity assessed as inhibition of Cu2+ induced amyloid beta (1 to 42) aggregation at 25 uM after 24 hrs by ThT-based fluorometric method relative to control. In outline:
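Aβ1-42 (25 µM) with Cu2+ (25 µM, one equivalent) in 20 mM HEPES pH 6.6 with NaCl, incubated 24 h at 37 °C ± compound (25 µM). Then 5 µM thioflavin T in glycine-NaOH pH 8.5 was added and read at ex 446/em 490 nm. Triplicate. % inhibition relative to no-compound control.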

In data set [9] the target is T2, Acetylcholinesterase (Homo sapiens, UniProt P22303). Nature of the data set: Inhibition of human erythrocyte AChE using acetylthiocholine iodide as substrate after 15 mins by Ellman's method.
For data set [10], the target named is Acetylcholinesterase (Electrophorus electricus, UniProt O42275). The data set is described as follows: Inhibition of electric eel AChE using acetylthiocholine iodide as substrate after 15 mins by Ellman's method.
Data set [11] in a line: Metal chelating activity assessed as compound-Al3+ complex formation by measuring shift in maximum absorption wavelength at 37.5 uM after 30 mins by UV-vis spectrophotometric method. In outline:
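UV absorption scanned from 200 to 600 nm after 30 min at room temperature in methanol. Compound and each metal salt (CuCl2, ZnCl2, AlCl3, FeSO4) were at 37.5 µM final. Spectra compared with and without metal.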

Data set [12] addresses T2, Acetylcholinesterase. The data set is described as follows: Inhibition of human erythrocyte AChE induced amyloid beta (1 to 40) aggregation at 25 uM after 24 hrs by ThT-based fluorometric method relative to control. In outline: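 HFIP-pretreated Aβ1-40 (230 µM final) co-incubated 24 h at room temperature with human AChE (2.3 µM; Aβ/AChE 100:1) ± compound in sodium phosphate buffer pH 8.0. Then 5 µM thioflavin T in glycine-NaOH pH 8.5 was added and read at ex 446/em 490 nm. Triplicate. % inhibition calculated from fluorescence with/without inhibitor, each minus its blank (Aβ alone, AChE alone, Aβ+inhibitor).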

For data set [13], the target named is Amyloid-beta precursor protein (Homo sapiens) (UniProt P05067). The data set is described as follows: Inhibition of amyloid beta (1 to 42) (unknown origin) self aggregation at 50 uM after 24 hrs by ThT-based fluorometric method relative to control. In outline: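 Aβ1-42 (25 µM final) incubated 24 h at 37 °C with or without compound (1-50 µM) in 50 mM phosphate buffer pH 7.4. Thioflavin T (5 µM in glycine-NaOH pH 8.5) then added, fluorescence read at ex 446/em 490 nm. Inhibition = (1-IFi/IFc)×100 after background subtraction. Run in triplicate.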

Calls of active or inactive are those of the source. The calls are words filed in the database; no cut-off is given here.

T2 sequence (P22303 whole entry): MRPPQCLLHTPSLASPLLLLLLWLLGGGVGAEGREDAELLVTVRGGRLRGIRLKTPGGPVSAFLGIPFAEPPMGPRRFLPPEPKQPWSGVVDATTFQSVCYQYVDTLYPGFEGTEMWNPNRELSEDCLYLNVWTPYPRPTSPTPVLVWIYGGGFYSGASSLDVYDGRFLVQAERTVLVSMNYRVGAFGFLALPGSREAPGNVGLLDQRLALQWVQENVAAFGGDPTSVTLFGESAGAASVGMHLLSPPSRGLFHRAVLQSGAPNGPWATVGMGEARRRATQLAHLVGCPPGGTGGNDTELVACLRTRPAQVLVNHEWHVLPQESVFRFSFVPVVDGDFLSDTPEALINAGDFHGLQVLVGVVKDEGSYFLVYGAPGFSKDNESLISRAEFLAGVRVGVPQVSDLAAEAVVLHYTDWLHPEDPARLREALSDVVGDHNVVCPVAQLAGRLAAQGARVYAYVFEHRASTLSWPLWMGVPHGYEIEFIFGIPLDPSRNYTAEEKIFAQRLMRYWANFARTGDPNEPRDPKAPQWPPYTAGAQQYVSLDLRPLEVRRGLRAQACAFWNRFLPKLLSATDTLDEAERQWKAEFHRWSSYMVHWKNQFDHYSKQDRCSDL
Acetylcholinesterase (Electrophorus electricus, UniProt O42275), sequence (O42275 whole entry): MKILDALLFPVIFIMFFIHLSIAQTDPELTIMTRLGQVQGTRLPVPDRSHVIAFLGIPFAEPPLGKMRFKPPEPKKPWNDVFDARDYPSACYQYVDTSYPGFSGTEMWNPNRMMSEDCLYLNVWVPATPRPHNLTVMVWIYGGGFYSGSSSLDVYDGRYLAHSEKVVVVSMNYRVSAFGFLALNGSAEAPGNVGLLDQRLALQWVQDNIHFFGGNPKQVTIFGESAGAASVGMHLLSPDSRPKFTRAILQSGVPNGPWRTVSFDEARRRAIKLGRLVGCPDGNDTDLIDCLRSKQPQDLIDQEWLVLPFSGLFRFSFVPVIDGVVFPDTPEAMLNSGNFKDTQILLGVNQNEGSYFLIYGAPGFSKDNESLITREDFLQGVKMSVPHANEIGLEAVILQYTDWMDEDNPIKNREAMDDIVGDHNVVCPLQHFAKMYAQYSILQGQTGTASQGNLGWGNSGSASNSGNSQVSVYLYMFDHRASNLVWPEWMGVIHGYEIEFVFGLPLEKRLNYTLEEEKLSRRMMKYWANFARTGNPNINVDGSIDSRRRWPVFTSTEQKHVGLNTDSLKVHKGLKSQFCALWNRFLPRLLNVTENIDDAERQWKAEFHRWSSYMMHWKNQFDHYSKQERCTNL
Amyloid-beta precursor protein (Homo sapiens), sequence (P05067 whole entry): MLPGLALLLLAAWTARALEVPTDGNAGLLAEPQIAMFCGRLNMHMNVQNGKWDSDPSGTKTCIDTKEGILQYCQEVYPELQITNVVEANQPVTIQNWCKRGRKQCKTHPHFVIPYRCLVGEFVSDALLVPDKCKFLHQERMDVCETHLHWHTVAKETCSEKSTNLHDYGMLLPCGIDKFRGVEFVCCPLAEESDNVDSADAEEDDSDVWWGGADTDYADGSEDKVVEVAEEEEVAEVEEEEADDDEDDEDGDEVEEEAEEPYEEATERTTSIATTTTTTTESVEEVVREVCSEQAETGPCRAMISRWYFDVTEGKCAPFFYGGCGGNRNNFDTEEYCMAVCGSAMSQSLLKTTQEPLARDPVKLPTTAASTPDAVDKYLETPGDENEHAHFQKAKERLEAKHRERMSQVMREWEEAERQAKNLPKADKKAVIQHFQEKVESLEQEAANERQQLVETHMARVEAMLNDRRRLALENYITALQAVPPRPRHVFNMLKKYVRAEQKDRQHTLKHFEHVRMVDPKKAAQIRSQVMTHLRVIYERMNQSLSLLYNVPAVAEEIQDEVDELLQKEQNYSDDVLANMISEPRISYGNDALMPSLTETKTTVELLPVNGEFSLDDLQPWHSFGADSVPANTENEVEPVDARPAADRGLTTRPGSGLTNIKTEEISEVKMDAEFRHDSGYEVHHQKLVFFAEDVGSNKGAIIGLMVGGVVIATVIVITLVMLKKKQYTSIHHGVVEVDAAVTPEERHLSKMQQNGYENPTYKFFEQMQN

Usually IC50 stands for the concentration needed to halve the response being measured. In general, inhibition refers to the change of the read-out against control, counted positive when it falls. Consider `CCN(CCCCNC(=O)COc1ccc(-c2cc(=O)c3c(O)c(OC)c(OC)cc3o2)cc1)Cc1ccccc1OC`, for which the Activity in data set [1] is 1.13 equiv; in the data set on PC-12 [2], “Dose-dependent effect”; in data set [3] it was 0.99 molar ratio. Moreover, in the data set with Mus musculus, the Time is given as 194.3 s. For the same molecule, in [4], the solubility result is reported as “Insoluble”. The viability at 10 µM in the data set with PC-12 [5] came out at 82.7%. In addition, the IC50 was 51 nM at Acetylcholinesterase [6], > 500000 nM in data set [7], 39 nM on Acetylcholinesterase [9] and 15900 nM against Acetylcholinesterase [10]. Moreover, the inhibition in data set [8] was determined as 43.4%; against Acetylcholinesterase [12] it was 32.7%; in [13], 75.2%. In [11], the result was Active.

These data come from ChEMBL document CHEMBL4052630, “Design, synthesis and evaluation of scutellarein-O-acetamidoalkylbenzylamines as potential multifunctional agents for the treatment of Alzheimer's disease” (Eur J Med Chem, 2017).
